Source: BindingDB's records for doi:10.1016/j.bmcl.2007.06.010 (Institut Henri Beaufour, 2007)

Target: Melanocortin receptor 4 (Homo sapiens, UniProt P32245)
Test: Displacement of [125I]NDP-alphaMSH from human melanocortin 4 receptor expressed in CHOK1 cells
In short: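 Membranes from CHO-K1 cells stably expressing human MC1, MC3, MC4 or MC5 receptor, 1–10 µg protein/well, in 50 mM Tris-HCl pH 7.4 with 0.2% BSA, 5 mM MgCl2, 1 mM CaCl2, 0.1 mg/mL bacitracin. Incubated with increasing test compound and 0.1–0.3 nM [125I]NDP-α-MSH, 90–120 min at 37 °C depending on subtype. Filtration on PEI-presoaked GF/C filters, cold buffer washes, radioactivity counted; nonlinear regression; three independent measurements.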

Sequence of Melanocortin receptor 4 (P32245 whole entry): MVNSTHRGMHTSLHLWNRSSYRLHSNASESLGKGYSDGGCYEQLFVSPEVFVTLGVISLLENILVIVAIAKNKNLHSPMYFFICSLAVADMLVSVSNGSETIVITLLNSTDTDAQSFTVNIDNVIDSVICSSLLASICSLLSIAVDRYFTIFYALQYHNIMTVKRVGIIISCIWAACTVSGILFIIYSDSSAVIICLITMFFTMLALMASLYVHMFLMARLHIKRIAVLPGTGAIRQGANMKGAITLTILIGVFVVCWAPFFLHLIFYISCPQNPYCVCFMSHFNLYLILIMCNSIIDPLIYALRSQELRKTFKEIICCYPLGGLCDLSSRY

Ki: 17 nM
SMILES: CC(C)CCN(CCC(C)C)C(=O)c1ccc2nc(NCc3ccccc3)n(CCCN3CCCCC3)c2c1 [2-(benzylamino)-N,N-diisopentyl-3-(3-(piperidin-1-yl)propyl)-3H-benzo[d]imidazole-5-carboxamide]
